Reference: ChEMBL document CHEMBL1144410, “Synthesis of 3-arylpiperazinylalkylpyrrolo[3,2-d]pyrimidine-2,4-dione derivatives as novel, potent, and selective alpha1-adrenoceptor ligands” (J Med Chem, 2005)

Tests used:
D(2) dopamine receptor = D(2) dopamine receptor (Rattus norvegicus, UniProt P61169); assay: Inhibition of [3H]spiperone binding to Dopamine receptor D2 from rat striatum
Method in brief: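 Membrane incubation in 50 mM Tris-HCl pH 7.1 with 10 µM pargyline, 120 mM NaCl, 5 mM KCl, 2 mM CaCl2, 1 mM MgCl2 and 0.1% ascorbic acid. [3H]spiperone 0.2 nM final, 15 min at 37 °C; 100 µM (-)-sulpiride for nonspecific binding. Vacuum filtration through GF/B, scintillation counting; Ki from IC50 of dose-inhibition curves, mean ± SD of three runs.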

D(1A) dopamine receptor = D(1A) dopamine receptor (Rattus norvegicus, UniProt P18901); assay: Inhibition of [3H]SCH-23390 binding to Dopamine receptor D1 from rat striatum
Method in brief: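 Ligand was [3H]SCH23390 at 0.4 nM final, 15 min, 25 °C; nonspecific binding defined with 10 µM (-)-cis-flupentixol. Filtration on GF/B, liquid scintillation counting. IC50 fitted, Ki derived; mean ± SD, n=3.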

Rattus norvegicus [1] = species on record: Rattus norvegicus; assay: Relative binding affinity for Dopamine D2 and Alpha-1 adrenergic receptors
[2] = molecular target: Serotonin 1a (5-HT1a) receptor/Adrenergic receptor alpha-1 (Rattus norvegicus) (UniProt P15823+P23944+P43140+P19327); assay: Relative binding affinity for 5-hydroxytryptamine 1A and Alpha-1 adrenergic receptors; format: protein assay
Rattus norvegicus [3] = species on record: Rattus norvegicus; assay: Relative binding affinity for Dopamine D1 and Alpha-1 adrenergic receptors
[4] = molecular target: T1, 5-hydroxytryptamine receptor 1A (Rattus norvegicus, UniProt P19327); assay: Inhibition of [3H]8-OH-DPAT binding to 5-hydroxytryptamine 1A receptor from rat hippocampus; format: tissue-based
T1 sequence (P19327 whole entry): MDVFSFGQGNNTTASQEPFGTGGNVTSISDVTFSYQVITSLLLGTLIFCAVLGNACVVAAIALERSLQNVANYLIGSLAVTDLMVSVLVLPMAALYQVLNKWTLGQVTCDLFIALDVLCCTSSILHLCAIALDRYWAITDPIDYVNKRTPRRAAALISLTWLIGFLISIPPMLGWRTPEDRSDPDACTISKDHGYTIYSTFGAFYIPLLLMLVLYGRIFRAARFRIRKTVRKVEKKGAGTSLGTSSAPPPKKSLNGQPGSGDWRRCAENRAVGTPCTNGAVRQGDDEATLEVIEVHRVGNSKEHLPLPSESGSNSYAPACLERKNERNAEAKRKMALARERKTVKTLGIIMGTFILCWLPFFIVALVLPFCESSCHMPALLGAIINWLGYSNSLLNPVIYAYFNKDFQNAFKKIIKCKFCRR
Method in brief: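 Membranes: tissue homogenized in ice-cold 50 mM Tris-HCl pH 7.4, spun 50000g, preincubated 37 °C 10 min, washed. Incubation buffer 50 mM Tris-HCl pH 7.7, 10 µM pargyline, 4 mM CaCl2. [3H]8-OH-DPAT 1 nM final, 30 min, 25 °C; nonspecific with 10 µM 5-HT. Stopped by GF/B filtration, scintillation counting. IC50 from dose-inhibition curves, converted to Ki; mean ± SD of three experiments.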

[5] = molecular target: T2, Adrenergic receptor alpha-1 (Rattus norvegicus, UniProt P15823+P23944+P43140); assay: Inhibition of [3H]prazosin binding to Alpha-1 adrenergic receptor from rat cortex
T2 sequence (P15823 whole entry): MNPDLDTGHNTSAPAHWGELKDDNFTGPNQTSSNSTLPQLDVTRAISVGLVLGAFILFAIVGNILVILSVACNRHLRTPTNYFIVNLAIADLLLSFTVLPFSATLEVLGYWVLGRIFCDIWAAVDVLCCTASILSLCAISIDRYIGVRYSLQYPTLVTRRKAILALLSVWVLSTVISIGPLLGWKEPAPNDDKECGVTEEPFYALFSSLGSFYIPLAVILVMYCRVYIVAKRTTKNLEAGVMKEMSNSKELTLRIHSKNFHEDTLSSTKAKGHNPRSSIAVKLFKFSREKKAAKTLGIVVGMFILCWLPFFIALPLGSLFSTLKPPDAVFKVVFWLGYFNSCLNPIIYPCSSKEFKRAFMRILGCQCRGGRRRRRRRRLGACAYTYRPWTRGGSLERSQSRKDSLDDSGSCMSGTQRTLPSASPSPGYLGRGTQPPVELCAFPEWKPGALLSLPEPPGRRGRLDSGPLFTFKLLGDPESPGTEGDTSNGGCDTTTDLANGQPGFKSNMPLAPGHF
T2 sequence (P23944 whole entry): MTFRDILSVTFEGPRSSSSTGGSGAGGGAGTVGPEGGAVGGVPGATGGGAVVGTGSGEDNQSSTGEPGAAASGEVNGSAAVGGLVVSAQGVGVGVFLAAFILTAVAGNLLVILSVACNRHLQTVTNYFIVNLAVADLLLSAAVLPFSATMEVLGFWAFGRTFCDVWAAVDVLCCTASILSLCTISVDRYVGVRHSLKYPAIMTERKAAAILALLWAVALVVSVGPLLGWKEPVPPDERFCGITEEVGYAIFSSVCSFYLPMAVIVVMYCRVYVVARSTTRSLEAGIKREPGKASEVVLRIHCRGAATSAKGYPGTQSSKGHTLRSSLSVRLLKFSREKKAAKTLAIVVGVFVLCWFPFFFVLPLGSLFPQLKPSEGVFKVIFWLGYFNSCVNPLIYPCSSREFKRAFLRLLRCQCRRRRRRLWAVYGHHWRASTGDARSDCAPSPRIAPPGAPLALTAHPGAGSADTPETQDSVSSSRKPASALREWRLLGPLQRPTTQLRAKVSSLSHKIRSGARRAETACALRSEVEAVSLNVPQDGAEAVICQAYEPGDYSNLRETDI
T2 sequence (P43140 whole entry): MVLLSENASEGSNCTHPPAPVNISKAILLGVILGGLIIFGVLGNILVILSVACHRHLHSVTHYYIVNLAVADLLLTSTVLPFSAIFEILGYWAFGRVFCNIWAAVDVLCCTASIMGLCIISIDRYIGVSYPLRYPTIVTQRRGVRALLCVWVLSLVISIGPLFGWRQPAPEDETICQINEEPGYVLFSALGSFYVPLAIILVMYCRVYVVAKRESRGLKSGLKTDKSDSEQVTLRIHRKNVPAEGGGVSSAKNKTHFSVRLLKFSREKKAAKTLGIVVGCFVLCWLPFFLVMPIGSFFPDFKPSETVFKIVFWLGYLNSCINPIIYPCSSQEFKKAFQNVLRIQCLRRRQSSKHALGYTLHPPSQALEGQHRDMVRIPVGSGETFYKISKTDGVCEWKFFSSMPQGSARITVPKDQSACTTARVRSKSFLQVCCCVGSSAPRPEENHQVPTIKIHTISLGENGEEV
Method in brief: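 Prepared membranes resuspended in 50 mM Tris-HCl pH 7.7 with 10 µM pargyline and 0.1% ascorbic acid. [3H]prazosin 0.2 nM final, 30 min, 25 °C; nonspecific binding with 3 µM phentolamine. Bound ligand collected on GF/B filters, counted by liquid scintillation. Ki derived from IC50 of dose-inhibition curves; mean ± SD of three separate experiments.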

Chain of D(1A) dopamine receptor (P18901 whole entry): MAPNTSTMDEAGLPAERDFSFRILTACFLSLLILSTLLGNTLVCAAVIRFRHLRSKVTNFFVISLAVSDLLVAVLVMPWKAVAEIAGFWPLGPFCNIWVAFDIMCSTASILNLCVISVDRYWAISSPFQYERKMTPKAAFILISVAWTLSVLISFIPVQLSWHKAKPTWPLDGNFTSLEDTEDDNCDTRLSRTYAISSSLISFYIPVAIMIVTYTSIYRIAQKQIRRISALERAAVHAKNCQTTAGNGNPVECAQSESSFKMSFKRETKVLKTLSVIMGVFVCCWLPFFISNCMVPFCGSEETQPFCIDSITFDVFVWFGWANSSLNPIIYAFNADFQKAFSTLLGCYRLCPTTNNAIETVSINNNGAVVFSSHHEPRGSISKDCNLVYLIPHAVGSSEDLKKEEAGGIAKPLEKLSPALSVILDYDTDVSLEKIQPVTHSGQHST
Chain of D(2) dopamine receptor (P61169 whole entry): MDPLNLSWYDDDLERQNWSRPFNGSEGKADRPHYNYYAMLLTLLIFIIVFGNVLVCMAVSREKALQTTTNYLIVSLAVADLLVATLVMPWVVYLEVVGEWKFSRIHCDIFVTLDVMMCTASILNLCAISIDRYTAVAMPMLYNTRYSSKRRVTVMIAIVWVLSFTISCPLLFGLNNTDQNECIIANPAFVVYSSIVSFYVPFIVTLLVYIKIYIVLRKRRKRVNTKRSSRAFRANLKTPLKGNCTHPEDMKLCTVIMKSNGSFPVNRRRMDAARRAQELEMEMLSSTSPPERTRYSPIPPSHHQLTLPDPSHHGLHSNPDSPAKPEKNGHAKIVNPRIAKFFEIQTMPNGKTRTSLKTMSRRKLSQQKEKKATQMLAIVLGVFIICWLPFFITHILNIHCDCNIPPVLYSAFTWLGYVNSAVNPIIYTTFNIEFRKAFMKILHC

| Ratio [2] | Ki [4] | Ki [5] | SMILES | Ki (D(2) dopamine receptor) | Ki (D(1A) dopamine receptor) | Ratio (Rattus norvegicus [1]) | Ratio (Rattus norvegicus [3]) |
| --- | --- | --- | --- | --- | --- | --- | --- |
| 238 |  |  | COc1ccccc1N1CCN(CCn2c(=O)[nH]c3c([nH]c4ccccc43)c2=O)CC1 |  |  |  |  |
| 2.1 | 130 nM | 62.37 nM | O=c1[nH]c2cc(-c3ccccc3)[nH]c2c(=O)n1CCCN1CCN(c2ccccc2Cl)CC1 |  |  |  |  |
| 1.73 | 83 nM | 47.88 nM | COc1ccccc1N1CCN(CCCn2c(=O)[nH]c3cc(-c4ccc(C)cc4)[nH]c3c2=O)CC1 |  |  |  |  |
| 0.87 | 16.9 nM | 19.32 nM | COc1ccccc1N1CCN(CCn2c(=O)[nH]c3cc(-c4cccc(Cl)c4)[nH]c3c2=O)CC1 |  |  |  |  |
| 6.9 | 193 nM | 28.01 nM | COc1ccccc1N1CCN(CCCn2c(=O)[nH]c3cc[nH]c3c2=O)CC1 |  |  |  |  |
| 21 | 16.1 nM | 0.76 nM | COc1ccccc1N1CCN(CCn2c(=O)[nH]c3cc(-c4ccccc4Cl)[nH]c3c2=O)CC1 |  |  |  |  |
| 282 | 651 nM | 2.31 nM | COc1ccccc1N1CCN(CCn2c(=O)[nH]c3cc[nH]c3c2=O)CC1 |  |  |  |  |
| 46 | 24 nM | 0.52 nM | COc1ccccc1N1CCN(CCn2c(=O)[nH]c3cc(-c4ccccc4)[nH]c3c2=O)CC1 |  |  |  |  |
| 594 | 559 nM | 0.94 nM | O=c1[nH]c2cc[nH]c2c(=O)n1CCN1CCN(c2ccccc2Cl)CC1 | 322 nM | > 10000 nM | 343 | > 10000 |
| 32 | 35 nM | 1.08 nM | O=c1[nH]c2cc(-c3ccccc3)[nH]c2c(=O)n1CCN1CCN(c2ccccc2Cl)CC1 |  |  |  |  |
| 18 | 22.4 nM | 1.23 nM | COc1ccccc1N1CCN(CCCn2c(=O)[nH]c3cc(-c4ccccc4)[nH]c3c2=O)CC1 |  |  |  |  |
| 6.3 | 376 nM | 59.78 nM | O=c1[nH]c2cc[nH]c2c(=O)n1CCCN1CCN(c2ccccc2Cl)CC1 |  |  |  |  |

| SMILES | Ratio [2] | Ki [4] | Ki [5] | Ki (D(2) dopamine receptor) | Ki (D(1A) dopamine receptor) | Ratio (Rattus norvegicus [1]) | Ratio (Rattus norvegicus [3]) |
| --- | --- | --- | --- | --- | --- | --- | --- |
| O=c1[nH]c2cc(-c3ccc(Cl)cc3)[nH]c2c(=O)n1CCN1CCN(c2ccccc2Cl)CC1 | > 800 | > 10000 nM | 11.7 nM | > 10000 nM | > 10000 nM | > 800 | > 800 |
| COc1ccc(-c2cc3[nH]c(=O)n(CCN4CCN(c5ccccc5Cl)CC4)c(=O)c3[nH]2)cc1 | > 2500 | > 10000 nM | 3.4 nM | 2.23 nM | > 10000 nM | 0.65 | > 2500 |
| Cc1ccc(-c2cc3[nH]c(=O)n(CCN4CCN(c5ccccc5Cl)CC4)c(=O)c3[nH]2)cc1 | > 500 | > 10000 nM | 17.26 nM | > 10000 nM | > 10000 nM | > 500 | > 500 |
| COc1ccc(N2CCN(CCn3c(=O)[nH]c4cc(-c5ccccc5)[nH]c4c3=O)CC2)cc1 |  | > 10000 nM | > 10000 nM |  |  |  |  |
| Cc1ccc(-c2cc3[nH]c(=O)n(CCCN4CCN(c5ccccc5Cl)CC4)c(=O)c3[nH]2)cc1 | > 90 | > 10000 nM | 110.1 nM |  |  |  |  |
| COc1ccccc1N1CCN(CCn2c(=O)[nH]c3cc(-c4ccc(Cl)cc4)[nH]c3c2=O)CC1 | > 1000 | > 10000 nM | 7.68 nM | 3.64 nM | > 10000 nM | 0.47 | > 1000 |
| O=c1[nH]c2c([nH]c3ccccc32)c(=O)n1CCN1CCN(c2ccccc2Cl)CC1 | > 15000 | > 10000 nM | 0.53 nM |  |  |  |  |
| COc1ccccc1N1CCN(CCn2c(=O)[nH]c3cc(-c4ccc(C)cc4)[nH]c3c2=O)CC1 | > 4500 | > 10000 nM | 2.05 nM | 19.9 nM | > 10000 nM | 9.7 | > 4500 |
| O=c1[nH]c2cc(-c3ccccc3Cl)[nH]c2c(=O)n1CCN1CCN(c2ccccc2Cl)CC1 | > 20000 | > 10000 nM | 0.46 nM | 27.8 nM | > 10000 nM | 60 | > 20000 |
